Measurements gathered from unrelated publications.
Each line is one published result; the experiments were not run side by side.
Observed: cell growth or viability

SMILES	cell line	method	concentration	time	measurement	result
O=C(NCc1cn(Cc2cccc(Cl)c2)nn1)Nc1ccc(Cl)cc1	Huh-7	CCK-8	50 µM	48 h	viability	86.1%
O=C(Nc1ccc(Cl)cc1)Nc1cccc(-c2cn(Cc3cccc(Br)c3)nn2)c1	Huh-7	CCK-8	50 µM	72 h	viability	14.5%
O=C(Nc1cccc(-c2cn(Cc3ccc(Br)cc3)nn2)c1)Nc1ccccc1Br	Huh-7	CCK-8	50 µM	48 h	viability	61.2%
O=c1[nH]cc(F)c(=O)[nH]1	LX-2	MTS	50 µM	72 h	inhibition	81.4%
O=C(Nc1ccc(Cl)cc1)Nc1cccc(-c2cn(Cc3ccc(Cl)cc3)nn2)c1	Huh-7	CCK-8	50 µM	48 h	viability	84%
C=C(NC(=O)C(=C)NC(=O)c1csc(C2=N[C@@H]3c4csc(n4)[C@H]4NC(=O)c5csc(n5)[C@H]([C@](C)(O)[C@@H](C)O)NC(=O)[C@H]5CSC(=N5)/C(=C/C)NC(=O)[C@H]([C@@H](C)O)NC(=O)c5csc(n5)[C@]3(CC2)NC(=O)[C@H](C)NC(=O)C(=C)NC(=O)[C@H](C)NC(=O)[C@H]([C@@H](C)CC)N[C@@H]2C=Cc3c([C@H](C)O)cc(nc3[C@H]2O)C(=O)O[C@@H]4C)n1)C(N)=O	NCI-H2009				EC50	1.5 µM
O=C(Nc1ccc(Cl)cc1)Nc1ccc(-c2cn(Cc3cccc(Cl)c3)nn2)cc1	Huh-7	CCK-8	50 µM	72 h	viability	70.4%
COc1ccc(NC(=O)Nc2ccc(-c3cn(Cc4ccc(C)cc4)nn3)cc2)cc1	Huh-7	CCK-8	50 µM	48 h	viability	77.3%
O=C(Nc1ccc(-c2ccccc2)cc1)c1cnn(-c2ccc([N+](=O)[O-])cc2)c1C(F)(F)F	LX-2	MTS	50 µM	72 h	inhibition	12.4%
COc1ccc(NC(=O)NCc2cn(Cc3ccc(Cl)cc3)nn2)cc1	Huh-7	CCK-8		72 h	IC50	> 50 µM
O=[N+]([O-])c1cc(Br)c(O)c(C=NNc2ccc(Cl)cc2)c1	HEK-293T	MTT		24 h	IC50	17.2 µM
COc1ccc(NC(=O)NCc2cn(Cc3ccccc3C)nn2)cc1	Huh-7	CCK-8	50 µM	48 h	viability	84.2%
O=[N+]([O-])c1cc(I)c(O)c(C=NNc2ccc(Br)cc2)c1	HEK-293T	MTT		24 h	IC50	11.4 µM
